An excerpt weighted towards active compounds, which were near 4.1% of everything screened.
KCNK3 inh: human KCNK3 channel inhibitors, primary screen, CHO cells, FluxOR thallium flux, B-score; hit rate 0.84% among 340,000; B-score at 10 µM; FluxOR fluorescence; hits give low values; Potassium channel subfamily K member 3 (Homo sapiens), O14649;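 active = B-score under library mean minus 4 SD, starting fluorescence ratio at most library mean plus 5 SD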;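 note: more negative B-score means stronger inhibition of thallium flux through KCNK3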
KCNQ1 pot: potentiators or activators of KCNQ1 channel, primary screen, cell-based, thallium flux, high-throughput; Potassium voltage-gated channel subfamily KQT member 1 (Homo sapiens), P51787; CHO-K1 KCNQ1, thallium flux FluxOR fluorescence; hits give high values; B-score at 10 µM; hit rate 0.35% among 310,000;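 active = fluorescence ratio B-score, a plate-corrected score, at least three library SD, with initial intensity B-score within 5 SD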
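Medium – assay buffer, equal DMSO in all wells · Material – CHO-K1 cell line with stable KCNQ1 potassium channel expression · Signal – kinetic FluxOR thallium fluorescence, 10-s 1-Hz baseline, 110-s post-stimulus read · Compound – single concentration per compound, DMSO matched to controls · Schedule – 37 °C overnight plating, 90-min dark dye load, 20-min compound pretreatment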
KCNK9 block: KCNK9 potassium channel inhibitors, primary screen, HEK293 cells, thallium flux. AID 488922, 2010. FluxOR thallium flux fluorescence; hits give low values. B-score at 10 µM. hit rate 1.2% among 310,000. Potassium channel subfamily K member 9 (Homo sapiens), Q9NPC2;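 active = ratio B-score over 3 SD below the library mean, with starting fluorescence within 5 SD of its mean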;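 note: negative B-score means less thallium flux so channel inhibition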
hERG protect: hERG rescue from dofetilide block, primary screen, cell-based, CHO-hERG, FluxOR thallium flux, dofetilide IC70 | Voltage-gated inwardly rectifying potassium channel KCNH2 (Homo sapiens), Q12809 | AID 1511, 2009 | dofetilide IC70 present | hit rate 0.51% among 310,000 | activation (rescue from dofetilide block), less the hit threshold, % at 10 µM;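 active = activation above the mean of controls blocked by dofetilide plus 5 SD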;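 note: thallium influx through hERG after potassium depolarization seen as dye fluorescence rise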
KCNQ1 block: inhibitors of human KCNQ1 channel, primary screen, cell-based, thallium flux, high-throughput; AID 2642, 2010; Potassium voltage-gated channel subfamily KQT member 1 (Homo sapiens), P51787; CHO-K1 KCNQ1, FluxOR thallium flux fluorescence; hits give high values; hit rate 1.3% among 310,000; B-score at 10 µM;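 active = compounds whose thallium flux B-score, printed positive for inhibition, exceeds three library SD while starting fluorescence stays within three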;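 note: channel opened by potassium depolarization with thallium stimulus after 20 min compound exposure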
Cl transport mod: KCC2 cotransporter modulators, thallium flux, primary screen, cell-based, HEK293 KCC2, FluoZin-2 fluorescence, MLSMR | KCC2 cells, thallium flux FluoZin-2 fluorescence | B-score of Tl+ flux slope (higher = more flux/activation; lower = inhibition) at 10 µM | hit rate 2.2% among 190,000 | AID 1456, 2008;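 active = thallium flux slope and its plate-corrected score both differing from the plate sample mean at a set confidence after two filtering rounds, in either direction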;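 note: slope of fluorescence scaled to starting intensity during 10 to 20 s after thallium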
Target sequence (Q9H2X9 whole entry, looked up): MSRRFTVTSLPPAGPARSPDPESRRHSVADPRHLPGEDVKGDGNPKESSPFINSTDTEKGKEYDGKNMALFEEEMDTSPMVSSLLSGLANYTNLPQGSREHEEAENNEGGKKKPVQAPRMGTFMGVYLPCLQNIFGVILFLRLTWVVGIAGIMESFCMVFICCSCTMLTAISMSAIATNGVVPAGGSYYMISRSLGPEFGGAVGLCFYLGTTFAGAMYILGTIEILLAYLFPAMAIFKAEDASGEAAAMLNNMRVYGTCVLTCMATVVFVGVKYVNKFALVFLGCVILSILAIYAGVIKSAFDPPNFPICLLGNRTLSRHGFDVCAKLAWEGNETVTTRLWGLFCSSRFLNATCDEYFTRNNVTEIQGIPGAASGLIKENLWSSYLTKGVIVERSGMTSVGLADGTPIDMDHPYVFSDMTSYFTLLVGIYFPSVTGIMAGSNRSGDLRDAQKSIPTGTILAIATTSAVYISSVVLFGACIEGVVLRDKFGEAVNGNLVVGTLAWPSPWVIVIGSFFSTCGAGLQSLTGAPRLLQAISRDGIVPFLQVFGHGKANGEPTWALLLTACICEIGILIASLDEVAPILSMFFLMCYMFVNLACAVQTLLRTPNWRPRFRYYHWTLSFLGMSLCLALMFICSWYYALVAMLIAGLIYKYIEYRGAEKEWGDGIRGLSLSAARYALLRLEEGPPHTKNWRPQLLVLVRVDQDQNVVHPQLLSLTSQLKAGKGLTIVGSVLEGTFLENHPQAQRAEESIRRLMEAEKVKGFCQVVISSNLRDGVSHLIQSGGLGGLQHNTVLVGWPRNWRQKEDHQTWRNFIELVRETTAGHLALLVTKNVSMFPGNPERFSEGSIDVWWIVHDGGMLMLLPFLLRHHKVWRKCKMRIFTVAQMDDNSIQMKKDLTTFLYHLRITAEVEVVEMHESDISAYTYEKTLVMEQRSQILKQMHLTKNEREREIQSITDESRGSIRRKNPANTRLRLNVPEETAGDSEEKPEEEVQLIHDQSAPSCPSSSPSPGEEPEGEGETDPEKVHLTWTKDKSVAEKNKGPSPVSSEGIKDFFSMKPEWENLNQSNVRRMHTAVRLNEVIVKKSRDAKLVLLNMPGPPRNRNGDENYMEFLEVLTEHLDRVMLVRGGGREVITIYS
Starred values were filed as active, the others as inactive.

Screening COc1ccc2cc(C(=O)C3CCCN(C(=O)c4cnccn4)C3)ccc2c1 (centres undefined) returned KCNK3 inh inactive, KCNQ1 pot inactive, KCNK9 block inactive, hERG protect -10.5, KCNQ1 block inactive and Cl transport mod -0.461.
Screening O=C(NC(=S)NNC(=O)c1cccs1)c1ccccc1 returned KCNK3 inh inactive, KCNQ1 pot inactive, KCNK9 block inactive, hERG protect -11.5 and KCNQ1 block 6*.
CCN(CC)S(=O)(=O)c1cccc(C(=O)Nc2ccc3c(c2)OCO3)c1 was read as KCNK3 inh inactive, KCNQ1 pot inactive, KCNK9 block inactive, hERG protect -18.1, KCNQ1 block inactive and Cl transport mod -0.314.
Screening COc1ccccc1Cn1c(/C=C/c2ccccc2)nc2ccccc21 returned KCNK3 inh inactive, KCNQ1 pot inactive, KCNK9 block -7*, hERG protect -7.1, KCNQ1 block inactive and Cl transport mod -0.0379.
O=C(CSc1ccccc1)NCC(c1ccco1)N1CCCCC1 (centres undefined) was read as KCNK3 inh inactive.
`CC(=O)Nc1cccc(-c2nnc3c4ccccc4c(C)nn23)c1` gave KCNQ1 pot inactive, KCNK9 block inactive, hERG protect 51.6* and KCNQ1 block inactive.
Screening CC(C)(C)C1=CC(=O)C(=O)C(C(C)(C)C)=C1 returned KCNK3 inh inactive, KCNQ1 pot inactive, KCNK9 block -7.41*, hERG protect -26.9, KCNQ1 block 6* and Cl transport mod 0.069.
`O=[N+]([O-])c1ccc(O)c(/C=N\N=C2c3ccccc3-c3ccccc32)c1` gave KCNK3 inh inactive, KCNQ1 pot inactive, KCNK9 block inactive, hERG protect -16.7, KCNQ1 block 7* and Cl transport mod -1.15.
Cc1cccc(N2CCN(S(=O)(=O)c3ccc4c(c3)CC(C)N4C(=O)C3CC3)CC2)c1C (centres undefined) was read as KCNK3 inh inactive, KCNQ1 pot inactive, KCNK9 block inactive, hERG protect -7.1 and KCNQ1 block 6*.
For O=C(NC(=S)N(Cc1ccccc1)c1ccccn1)C1CCCCC1 the results were KCNK3 inh inactive, KCNQ1 pot inactive, KCNK9 block inactive, hERG protect -9.1, KCNQ1 block inactive and Cl transport mod 0.0299.
For CN(C)c1ccc(NC(=O)c2sc(SCC(=O)Nc3ccc(Br)cc3)nc2N)cc1 the results were KCNK3 inh inactive, KCNQ1 pot inactive, KCNK9 block inactive, hERG protect -9.9 and KCNQ1 block inactive.
COc1ccc(N2C(=O)C(Cl)=C(NCc3ccccc3)C2=O)cc1 was read as KCNK3 inh inactive, KCNQ1 pot inactive, KCNK9 block inactive, hERG protect -6.8, KCNQ1 block inactive and Cl transport mod -1.11.
Screening COC(=O)NNC(=O)c1ccc(Cl)cc1Cl returned KCNK3 inh inactive, KCNQ1 pot inactive, KCNK9 block inactive, hERG protect -8.0, KCNQ1 block inactive and Cl transport mod 0.21.
Screening CC(C)Cn1c(=O)c(C(=O)N/N=C/c2cccc(F)c2)c(O)c2ccccc21 returned KCNK3 inh inactive, KCNQ1 pot 9*, KCNK9 block inactive, hERG protect -11.2, KCNQ1 block inactive and Cl transport mod 0.803.
CC1CCN(C(=S)NC(=O)c2ccccc2)CC1 was read as KCNK3 inh inactive, KCNQ1 pot inactive, KCNK9 block inactive, hERG protect -6.3, KCNQ1 block inactive and Cl transport mod 36.4*.
For CN(C)c1cc(N/N=C/c2ccc(Cl)cc2)nc(N(C)C)n1 the results were KCNK3 inh inactive, KCNQ1 pot inactive, KCNK9 block inactive, hERG protect -10.5, KCNQ1 block 7* and Cl transport mod 0.519.
Screening CC1CCN(c2ccc(NC(=S)NC(=O)c3ccco3)cc2)CC1 returned KCNK3 inh inactive, KCNQ1 pot inactive, KCNK9 block inactive, hERG protect -2.5, KCNQ1 block inactive and Cl transport mod 25.3*.
For CCOCCCNC(=O)CN1C(=O)/C(=C\c2ccc(C)cc2)Sc2ccccc21 the results were KCNK3 inh inactive, KCNQ1 pot inactive, KCNK9 block inactive, hERG protect -13.6, KCNQ1 block inactive and Cl transport mod -4.05.
CCc1ccc(C(c2ccc(CC)cc2)C(Cl)Cl)cc1 was read as KCNK3 inh inactive.
CCCCCCN(C(=O)CCCN1C(=O)NC(c2ccc([N+](=O)[O-])cc2)C(C(=O)OCc2ccccc2)=C1C)C(C)C(=O)NCCCC (centres undefined) was read as KCNK3 inh inactive.
Screening C=CCN(CC=C)C(=S)NC(=O)/C=C/c1ccc(C)cc1 returned KCNK3 inh inactive, KCNQ1 pot inactive, KCNK9 block inactive, hERG protect -4.4, KCNQ1 block inactive and Cl transport mod 14.5*.
`CN(C)c1ccc(C(c2ccc(N(C)C)cc2)c2ccc([N+](=O)[O-])cc2)cc1` gave KCNK3 inh inactive, KCNQ1 pot inactive, KCNK9 block -7.82*, hERG protect -7.9, KCNQ1 block inactive and Cl transport mod -1.13.
`CCN(CC)C(=O)CN1C(=O)C2(OCC(C)(C)CO2)c2ccccc21` gave KCNK3 inh inactive.
For COc1ccc(C2NCCc3sccc32)cc1 (centres undefined) the results were KCNK3 inh inactive, KCNQ1 pot inactive, KCNK9 block inactive, hERG protect -0.8, KCNQ1 block inactive and Cl transport mod -0.705.
COc1ccc(C)cc1N(CC(=O)NCCSCc1ccco1)S(=O)(=O)c1ccc(C)cc1 was read as KCNK3 inh inactive, KCNQ1 pot inactive, KCNK9 block inactive, hERG protect -9.4 and KCNQ1 block inactive.
COc1ccc(/C=N/NS(=O)(=O)c2ccc(C)cc2)cc1OC(=O)c1ccc(C)cc1 was read as KCNK3 inh inactive, KCNQ1 pot inactive, KCNK9 block inactive, hERG protect -5.5, KCNQ1 block 6* and Cl transport mod 0.843.
Screening CC(=O)c1c(N2CCN(Cc3ccccc3)CC2)[nH]c(-c2ccccc2)nc1=S returned KCNK3 inh inactive, KCNQ1 pot 23*, KCNK9 block inactive, hERG protect 1.1, KCNQ1 block inactive and Cl transport mod 45.5*.
`C=CCn1c(=NC(=O)C2COc3ccccc3O2)sc2cccc(OC)c21` (centres undefined) gave KCNK3 inh inactive, KCNQ1 pot inactive, KCNK9 block -7.37*, hERG protect -12.6, KCNQ1 block inactive and Cl transport mod -2.92.
